One may read the MIC as the smallest concentration in the dilution series that meets the test's criterion for growth inhibition. Usually MTD stands for the largest dose that counted as tolerated. The low end stands for poorer tolerability, the high end for better tolerability.

Each structure is given as a SMILES string. Converted amounts (≈) assume the structure as drawn.

The species entered for one assay is Mus musculus. The assay can be described thus: Days of the first positive reaction in […] mice. Type of assay: functional.
Conditions: not given
In a few lines:
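Phototoxic skin reaction test in depilated female CD-1 mice. A single oral dose (gavage) or subcutaneous dose was given, followed 1 h later by 3 h of UVA exposure (320–400 nm). The regimen was repeated for up to 4 consecutive days, with initial doses of 30, 100 and 300 mg/kg. PTD50 was derived by the probit method. The first day of positive reaction and the no-effect dose were taken from the raw data.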
As to `CC1(CN)CCN(c2cc3c(cc2F)c(=O)c(C(=O)O)cn3C2CC2)C1` (stereo not given), the “Day of first positve reaction” value stood at 0.

As to `C[C@@H]1CN(c2c(F)cc3c(=O)c(C(=O)O)cn(C4CC4)c3c2C(F)(F)F)CCN1`, the “Day of first positve reaction” value came to 0.

The next assay is filed under the species Mus musculus. The assay can be described thus: Number of mice which show positive phototoxic reaction in 5 mice. Type of assay: functional.
Conditions: not given
Regarding `CC1(CN)CCN(c2cc3c(cc2F)c(=O)c(C(=O)O)cn3C2CC2)C1` (stereo not given), the “No. of pos rxns” value is given as 0.

As for `C[C@@H]1CN(c2c(F)cc3c(=O)c(C(=O)O)cn(C4CC4)c3c2C(F)(F)F)CCN1`, the “No. of pos rxns” value was found to be 0.

The next assay relates to Escherichia coli. As to the kind of experiment: In vivo efficacy in mouse protection test in Escherichia coli Vogel administered by subcutaneous injection. It is filed as functional. The conditions noted are these: Escherichia coli, sc; read-out: PD50. The essentials:
(§1)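 Acute lethal systemic infections in female Charles River CD-1 mice. A single dose was given at challenge, orally by gavage or by subcutaneous injection. PD50 (median protective dose, mg/kg) was determined.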
With `CC1(CN)CCN(c2cc3c(cc2F)c(=O)c(C(=O)O)cn3C2CC2)C1` (stereo not given), the ED50 was determined as 1.7 mg/kg.

As to `C[C@@H]1CN(c2c(F)cc3c(=O)c(C(=O)O)cn(C4CC4)c3c2C(F)(F)F)CCN1`, the ED50 is 1.4 mg/kg.

The next assay deals with Escherichia coli. As to the kind of experiment: In vivo efficacy in mouse protection test in Escherichia coli Vogel dose administered orally by gavage. It is filed as functional. The conditions noted are these: Escherichia coli, po; read-out: PD50. The essentials:
as §1
For `CC1(CN)CCN(c2cc3c(cc2F)c(=O)c(C(=O)O)cn3C2CC2)C1` (stereo not given), the ED50 was found to be 26 mg/kg.

Turning to `C[C@@H]1CN(c2c(F)cc3c(=O)c(C(=O)O)cn(C4CC4)c3c2C(F)(F)F)CCN1`, the ED50 came to 1.6 mg/kg.

The next assay concerns Escherichia coli. As to the kind of experiment: Minimum inhibitory concentration (MIC) against gram negative bacteria Escherichia coli H-560. It is filed as functional. The conditions noted are these: Escherichia coli; read-out: MIC. The essentials: (§2)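 MICs were determined by standard broth microtitration against 11 Gram-positive and Gram-negative organisms, in µg/mL. Values come from duplicate or triplicate experiments and are accurate to ±50%.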
`CC1(CN)CCN(c2cc3c(cc2F)c(=O)c(C(=O)O)cn3C2CC2)C1` (stereo not given): the MIC was 0.025 µg/mL (≈ 0.0696 µM).

As to `C[C@@H]1CN(c2c(F)cc3c(=O)c(C(=O)O)cn(C4CC4)c3c2C(F)(F)F)CCN1`, the MIC came out at 0.05 µg/mL (≈ 0.121 µM).

A further assay relates to Escherichia coli. The assay can be described thus: Minimum inhibitory concentration (MIC) against gram negative bacteria Escherichia coli Vogel. To be noted: Escherichia coli; read-out: MIC. It is filed as functional. The essentials: as §2
Take `CC1(CN)CCN(c2cc3c(cc2F)c(=O)c(C(=O)O)cn3C2CC2)C1` (stereo not given): the MIC came to 0.025 µg/mL (≈ 0.0696 µM).

`C[C@@H]1CN(c2c(F)cc3c(=O)c(C(=O)O)cn(C4CC4)c3c2C(F)(F)F)CCN1`: the minimum inhibitory concentration (MIC) came out at 0.1 µg/mL (≈ 0.242 µM).

The test system of the next assay is Enterobacter cloacae. The assay can be described thus: Minimum inhibitory concentration (MIC) against gram negative bacteria Enterobacter cloacae MA-2646. Type of assay: functional.
Conditions: not given
In the case of `CC1(CN)CCN(c2cc3c(cc2F)c(=O)c(C(=O)O)cn3C2CC2)C1` (stereo not given), the MIC came out at 0.05 µg/mL (≈ 0.139 µM).

`C[C@@H]1CN(c2c(F)cc3c(=O)c(C(=O)O)cn(C4CC4)c3c2C(F)(F)F)CCN1` came in with an MIC of 0.2 µg/mL (≈ 0.484 µM).

In another assay the test system is Klebsiella pneumoniae. The assay can be described thus: Minimum inhibitory concentration (MIC) against gram negative bacteria Klebsiella pneumoniae MGH-2. To be noted: Klebsiella pneumoniae; read-out: MIC. It is filed as functional. The essentials:
as §2
With `CC1(CN)CCN(c2cc3c(cc2F)c(=O)c(C(=O)O)cn3C2CC2)C1` (stereo not given), the MIC came out at 0.2 µg/mL (≈ 0.556 µM).

On to `C[C@@H]1CN(c2c(F)cc3c(=O)c(C(=O)O)cn(C4CC4)c3c2C(F)(F)F)CCN1`, for which the MIC was 0.4 µg/mL (≈ 0.968 µM).

The species entered for a further assay is Mus musculus. The assay can be described thus: Dose required to induce phototoxic reaction in 50% of mice by probit method at different dosage forms. It is filed as functional.
Conditions: not given
`CC1(CN)CCN(c2cc3c(cc2F)c(=O)c(C(=O)O)cn3C2CC2)C1` (stereo not given) yielded a PTD50 of more than 100 mg/kg.

`C[C@@H]1CN(c2c(F)cc3c(=O)c(C(=O)O)cn(C4CC4)c3c2C(F)(F)F)CCN1` showed a PTD50 of more than 100 mg/kg.

The species named for the next assay is Mus musculus. The assay can be described thus: Dose which has no effect to induce phototoxic reaction in 50% of mice by probit method. Type of assay: functional.
Conditions: not given
For `CC1(CN)CCN(c2cc3c(cc2F)c(=O)c(C(=O)O)cn3C2CC2)C1` (stereo not given), the No effect dose turned out to be 100 mg/kg.

As to `C[C@@H]1CN(c2c(F)cc3c(=O)c(C(=O)O)cn(C4CC4)c3c2C(F)(F)F)CCN1`, the No effect dose amounted to 100 mg/kg.

In a further assay the test system is Mus musculus. The assay can be described thus: Maximum tolerance dose was measured for phototoxic skin reaction by po administration. It is filed as functional.
Conditions: not given
`CC1(CN)CCN(c2cc3c(cc2F)c(=O)c(C(=O)O)cn3C2CC2)C1` (stereo not given) yielded an MTD of 100 mg/kg.

Take `C[C@@H]1CN(c2c(F)cc3c(=O)c(C(=O)O)cn(C4CC4)c3c2C(F)(F)F)CCN1`: the MTD was 100 mg/kg.

Test system in the next assay: not listed separately
The assay can be described thus: Minimum inhibitory concentration (MIC) against gram negative bacteria Prot. rettgeri M-1771. Type of assay: functional, Providencia rettgeri. The conditions noted are these: Providencia rettgeri; read-out: MIC. The essentials:
as §2
For `CC1(CN)CCN(c2cc3c(cc2F)c(=O)c(C(=O)O)cn3C2CC2)C1` (stereo not given), the MIC is 0.4 µg/mL (≈ 1.11 µM).

`C[C@@H]1CN(c2c(F)cc3c(=O)c(C(=O)O)cn(C4CC4)c3c2C(F)(F)F)CCN1`: the MIC worked out at 0.8 µg/mL (≈ 1.94 µM).

The test system of another assay is Pseudomonas aeruginosa. As to the kind of experiment: Minimum inhibitory concentration (MIC) against gram negative bacteria Pseudomonas aeruginosa UI-18. The conditions noted are these: Pseudomonas aeruginosa; read-out: MIC. It is filed as functional. The essentials:
as §2
For `CC1(CN)CCN(c2cc3c(cc2F)c(=O)c(C(=O)O)cn3C2CC2)C1` (stereo not given), the MIC amounted to 1.6 µg/mL (≈ 4.45 µM).

For the compound `C[C@@H]1CN(c2c(F)cc3c(=O)c(C(=O)O)cn(C4CC4)c3c2C(F)(F)F)CCN1`, the MIC was 3.1 µg/mL (≈ 7.5 µM).

Another assay deals with Streptococcus pyogenes. As to the kind of experiment: In vivo efficacy (s.c.) against Streptococcus pyogenes C-203 in mouse protection test. It is filed as functional. To be noted: Streptococcus pyogenes, sc; read-out: PD50. In a few lines: as §1
Regarding `C[C@@H]1CN(c2c(F)cc3c(=O)c(C(=O)O)cn(C4CC4)c3c2C(F)(F)F)CCN1`, the ED50 was 21 mg/kg.

The test system of a further assay is Streptococcus pyogenes. As to the kind of experiment: In vivo efficacy (orally) against Streptococcus pyogenes C-203 in mouse protection test. It is filed as functional. The conditions noted are these: Streptococcus pyogenes, po; read-out: PD50. In a few lines:
as §1
As for `C[C@@H]1CN(c2c(F)cc3c(=O)c(C(=O)O)cn(C4CC4)c3c2C(F)(F)F)CCN1`, the ED50 amounted to 23 mg/kg.

A further assay relates to Staphylococcus aureus. As to the kind of experiment: Minimum inhibitory concentration (MIC) against gram positive bacteria Staphylococcus aureus H-228. To be noted: Staphylococcus aureus; read-out: MIC. It is filed as functional. The essentials:
as §2
For the compound `CC1(CN)CCN(c2cc3c(cc2F)c(=O)c(C(=O)O)cn3C2CC2)C1` (stereo not given), the MIC amounted to 0.1 µg/mL (≈ 0.278 µM).

On to `C[C@@H]1CN(c2c(F)cc3c(=O)c(C(=O)O)cn(C4CC4)c3c2C(F)(F)F)CCN1`, for which the MIC worked out at 0.4 µg/mL (≈ 0.968 µM).

A further assay relates to Staphylococcus aureus. The assay can be described thus: Minimum inhibitory concentration (MIC) against gram positive bacteria Staphylococcus aureus UC-76. Type of assay: functional. The conditions noted are these: Staphylococcus aureus; read-out: MIC. In a few lines: as §2
Consider `CC1(CN)CCN(c2cc3c(cc2F)c(=O)c(C(=O)O)cn3C2CC2)C1` (stereo not given), for which the minimum inhibitory concentration (MIC) is 0.013 µg/mL (≈ 0.0362 µM).

For `C[C@@H]1CN(c2c(F)cc3c(=O)c(C(=O)O)cn(C4CC4)c3c2C(F)(F)F)CCN1`, the MIC is 0.2 µg/mL (≈ 0.484 µM).

In a further assay the test system is Enterococcus faecalis. The assay can be described thus: Minimum inhibitory concentration (MIC) against gram positive bacteria Streptococcus faecalis MGH-2. The conditions noted are these: Enterococcus faecalis; read-out: MIC. It is filed as functional. In a few lines: as §2
On to `CC1(CN)CCN(c2cc3c(cc2F)c(=O)c(C(=O)O)cn3C2CC2)C1` (stereo not given), for which the MIC worked out at 0.05 µg/mL (≈ 0.139 µM).

For the compound `C[C@@H]1CN(c2c(F)cc3c(=O)c(C(=O)O)cn(C4CC4)c3c2C(F)(F)F)CCN1`, the MIC is 0.8 µg/mL (≈ 1.94 µM).

The next assay concerns Streptococcus pneumoniae. As to the kind of experiment: Minimum inhibitory concentration (MIC) against gram positive bacteria Streptococcus pneumoniae SV-1. The conditions noted are these: Streptococcus pneumoniae; read-out: MIC. Type of assay: functional. The essentials: as §2
As to `CC1(CN)CCN(c2cc3c(cc2F)c(=O)c(C(=O)O)cn3C2CC2)C1` (stereo not given), the MIC was 0.003 µg/mL (≈ 0.00835 µM).

`C[C@@H]1CN(c2c(F)cc3c(=O)c(C(=O)O)cn(C4CC4)c3c2C(F)(F)F)CCN1`: the MIC was 0.8 µg/mL (≈ 1.94 µM).

For a further assay, the system named is Streptococcus pyogenes. As to the kind of experiment: Minimum inhibitory concentration (MIC) against gram positive bacteria Streptococcus pyogenes C-203. Type of assay: functional. The conditions noted are these: Streptococcus pyogenes; read-out: MIC. In a few lines:
as §2
Take `CC1(CN)CCN(c2cc3c(cc2F)c(=O)c(C(=O)O)cn3C2CC2)C1` (stereo not given): the MIC turned out to be 0.003 µg/mL (≈ 0.00835 µM).

With `C[C@@H]1CN(c2c(F)cc3c(=O)c(C(=O)O)cn(C4CC4)c3c2C(F)(F)F)CCN1`, the minimum inhibitory concentration (MIC) was determined as 0.8 µg/mL (≈ 1.94 µM).

In a further assay the test system is Streptococcus pneumoniae. The assay can be described thus: In vivo efficacy (s.c.) against Streptococcus pneumoniae SV-1 in mouse protection test. To be noted: Streptococcus pneumoniae, sc; read-out: PD50. Type of assay: functional. In a few lines:
as §1
Consider `CC1(CN)CCN(c2cc3c(cc2F)c(=O)c(C(=O)O)cn3C2CC2)C1` (stereo not given), for which the ED50 was 0.45 mg/kg.

The subject of a further assay is Streptococcus pneumoniae. As to the kind of experiment: In vivo efficacy (orally) against Streptococcus pneumoniae SV-1 in mouse protection test. To be noted: Streptococcus pneumoniae, po; read-out: PD50. It is filed as functional. In a few lines: as §1
`CC1(CN)CCN(c2cc3c(cc2F)c(=O)c(C(=O)O)cn3C2CC2)C1` (stereo not given): the ED50 was 12 mg/kg.

The values are drawn from ChEMBL document CHEMBL1125291, “New 8-(trifluoromethyl)-substituted quinolones. The benefits of the 8-fluoro group with reduced phototoxic risk” (1992).
